In ChEMBL document CHEMBL1275595, “Antimicrobial activity of a halocidin-derived peptide resistant to attacks by proteases” (2010):
Values after ≈ are worked out from the molar mass of the structure shown. Active and inactive are the calls of the source. The rule behind the calls is not given here. Bridge positions count the residues as written; N and C are the ends. Peptide text beside a SMILES is read from it. I, II: the chains in the order shown.

Experiments:
Staphylococcus aureus [1] = experiment: Antimicrobial activity against methicillin-resistant Staphylococcus aureus CCARM 3696 by radial diffusion assay; type: functional, organism-based
Method in brief: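 Radial diffusion. Washed mid-log MRSA (4 × 10^6 CFU) was mixed into 10 ml underlay of 1% agarose and 0.03% TSB in 9 mM NaP/1 mM sodium citrate, pH 7.4. Wells 3 mm wide received 5 μl of peptide at 200 μg/ml in 0.01% acetic acid. After 3 h at 37°C, a 1% agarose/6% TSB overlay was added and plates were incubated overnight. Clear zone diameter was read in units, 0.1 mm = 1 unit.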

Escherichia coli = experiment: Antimicrobial activity against Escherichia coli KCTC 1039 after 18 hrs by broth dilution method; type: functional; conditions: KCTC 1039, 18 h
Method in brief: (§1)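 Broth microdilution following CLSI recommendations. Bacteria were grown overnight to stationary phase in Mueller-Hinton broth, then diluted in fresh MHB to 2 × 10^5 CFU/ml. Peptide or antibiotic stocks of 640 μg/ml in 0.01% acetic acid were serially 2-fold diluted to 10 μg/ml, and each was added to the bacterial suspension at 11 μl per 100 μl. Plates were incubated 18 h at 37°C. MIC was taken as the lowest concentration giving no visible turbidity, in triplicate.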

Staphylococcus aureus [2] = experiment: Antimicrobial activity against methicillin-resistant Staphylococcus aureus CCARM 3696 by colony count assay incubated with trypsin for 1 hr; type: functional, organism-based
Method in brief: (§2)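 Peptide (20 μg) was incubated at 37°C with 50 nM trypsin in 100 μl of 10 mM sodium phosphate, then heated 10 min at 80°C and cooled. MRSA (100 μl, 2 × 10^7 CFU/ml) was added for 5 min. Aliquots were plated on TSA (1.5% agarose, 3% TSB in NaP) and counted after overnight growth at 37°C. Read-out was CFU/ml; repeated three times on different days.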

Salmonella enterica = experiment: Antimicrobial activity against Salmonella enterica KCTC 2930 after 18 hrs by broth dilution method; type: functional; conditions: KCTC 2930, 18 h; method in brief: as §1
Staphylococcus aureus [3] = experiment: Antimicrobial activity against methicillin-resistant Staphylococcus aureus CCARM 3696 by colony count assay incubated with trypsin for 10 mins; type: functional, organism-based; method in brief: as §2
Enterococcus faecium = experiment: Antimicrobial activity against vancomycin-resistant Enterococcus faecium CCARM 5028 after 18 hrs by broth dilution method; type: functional; conditions: CCARM 5028, 18 h
Method in brief: (§3)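 Broth dilution per CLSI. Bacteria were grown overnight to stationary phase in Mueller-Hinton broth and diluted in fresh MHB to 2 × 10^5 CFU/ml. Stocks at 640 μg/ml in 0.01% acetic acid were 2-fold serially diluted to 10 μg/ml, and 11 μl was added to 100 μl of bacteria. After 18 h at 37°C, MIC was the lowest concentration with no visible turbidity. Run in triplicate.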

Citrobacter freundii = experiment: Antimicrobial activity against Citrobacter freundii KCTC 2359 after 18 hrs by broth dilution method; type: functional; conditions: KCTC 2359, 18 h; method in brief: as §1
Listeria monocytogenes = experiment: Antimicrobial activity against Listeria monocytogenes KCTC 19111 after 18 hrs by broth dilution method; type: functional; conditions: KCTC 19111, 18 h; method in brief: as §1
Staphylococcus aureus [4] = experiment: Antimicrobial activity against methicillin-resistant Staphylococcus aureus CCARM 3696 by radial diffusion assay incubated with trypsin; type: functional, organism-based
Staphylococcus aureus [5] = experiment: Antimicrobial activity against methicillin-resistant Staphylococcus aureus CCARM 3696 by radial diffusion assay incubated with matrix metalloprotease 7 for 1 hr; type: functional, organism-based
Klebsiella oxytoca = experiment: Antimicrobial activity against Klebsiella oxytoca KCTC 1686 after 18 hrs by broth dilution method; type: functional; conditions: KCTC 1686, 18 h; method in brief: as §1
Staphylococcus aureus [6] = experiment: Antimicrobial activity against methicillin-resistant Staphylococcus aureus CCARM 3696 by radial diffusion assay incubated with chymotrypsin for 1 hr; type: functional, organism-based
Bacillus subtilis = experiment: Antimicrobial activity against Bacillus subtilis KCTC 2213 after 18 hrs by broth dilution method; type: functional; conditions: KCTC 2213, 18 h; method in brief: as §1
Micrococcus luteus = experiment: Antimicrobial activity against Micrococcus luteus KCTC 9341 after 18 hrs by broth dilution method; type: functional; conditions: KCTC 9341, 18 h; method in brief: as §1
Staphylococcus aureus [7] = experiment: Antimicrobial activity against methicillin-resistant Staphylococcus aureus CCARM 3696 by radial diffusion assay incubated with Pseudomonas aeruginosa Culture supernatant for 1 hr; type: functional, organism-based
Staphylococcus aureus [8] = experiment: Antimicrobial activity against methicillin-resistant Staphylococcus aureus CCARM 3696 after 18 hrs by broth dilution method; type: functional; conditions: CCARM 3696, 18 h; method in brief: as §3
Staphylococcus aureus [9] = experiment: Antimicrobial activity against methicillin-resistant Staphylococcus aureus CCARM 3696 by colony count assay incubated with trypsin for 20 mins; type: functional, organism-based; method in brief: as §2
Pseudomonas aeruginosa = experiment: Antimicrobial activity against multidrug-resistant Pseudomonas aeruginosa CCARM 2161 after 18 hrs by broth dilution method; type: functional; conditions: CCARM 2161, 18 h; method in brief: as §3
Staphylococcus aureus [10] = experiment: Antimicrobial activity against methicillin-resistant Staphylococcus aureus CCARM 3696 by radial diffusion assay incubated with Staphylococcus aureus Culture supernatant for 1 hr; type: functional, organism-based
Staphylococcus aureus [11] = experiment: Antimicrobial activity against methicillin-resistant Staphylococcus aureus CCARM 3696 by radial diffusion assay incubated with chymotrypsin; type: functional, organism-based

## CC(C)C[C@H](NC(=O)CNC(=O)[C@H](Cc1cnc[nH]1)NC(=O)[C@H](Cc1cnc[nH]1)NC(=O)[C@H](CC(C)C)NC(=O)[C@H](CC(C)C)NC(=O)[C@H](C)NC(=O)[C@H](CCCCN)NC(=O)[C@H](CCCCN)NC(=O)[C@H](Cc1c[nH]c2ccccc12)NC(=O)[C@@H](N)CCCCN)C(=O)N[C@@H](CC(N)=O)C(=O)N[C@@H](CSSC[C@H](NC(=O)[C@H](CC(N)=O)NC(=O)[C@H](CC(C)C)NC(=O)CNC(=O)[C@H](Cc1cnc[nH]1)NC(=O)[C@@H](N)Cc1cnc[nH]1)C(=O)N[C@@H](C)C(=O)N[C@@H](CCCCN)C(=O)NCC(=O)N[C@H](C(=O)N[C@@H](CC(C)C)C(=O)N[C@@H](C)C(N)=O)C(C)C)C(=O)N[C@@H](C)C(=O)N[C@@H](CCCCN)C(=O)NCC(=O)N[C@H](C(=O)N[C@@H](CC(C)C)C(=O)N[C@@H](C)C(N)=O)C(C)C (I: H-KWKKALLHHGLNCAKGVLA-NH2 / II: H-HHGLNCAKGVLA-NH2; disulfide I:13-II:6)
Staphylococcus aureus [1]
  Activity: Active

## CC(C)C[C@H](NC(=O)CNC(=O)[C@H](Cc1cnc[nH]1)NC(=O)[C@H](Cc1cnc[nH]1)NC(=O)[C@H](CC(C)C)NC(=O)[C@H](CC(C)C)NC(=O)[C@H](C)NC(=O)[C@H](CCCCN)NC(=O)[C@@H](N)CCCCN)C(=O)N[C@@H](CC(N)=O)C(=O)N[C@@H](CSSC[C@H](NC(=O)[C@H](CC(N)=O)NC(=O)[C@H](CC(C)C)NC(=O)CNC(=O)[C@H](Cc1cnc[nH]1)NC(=O)[C@@H](N)Cc1cnc[nH]1)C(=O)N[C@@H](C)C(=O)N[C@@H](CCCCN)C(=O)NCC(=O)N[C@H](C(=O)N[C@@H](CC(C)C)C(=O)N[C@@H](C)C(N)=O)C(C)C)C(=O)N[C@@H](C)C(=O)N[C@@H](CCCCN)C(=O)NCC(=O)N[C@H](C(=O)N[C@@H](CC(C)C)C(=O)N[C@@H](C)C(N)=O)C(C)C (I: H-KKALLHHGLNCAKGVLA-NH2 / II: H-HHGLNCAKGVLA-NH2; disulfide I:11-II:6)
Staphylococcus aureus [1]
  Activity: inactive

## CC(C)C[C@H](NC(=O)CNC(=O)[C@H](Cc1cnc[nH]1)NC(=O)[C@H](Cc1cnc[nH]1)NC(=O)[C@H](CC(C)C)NC(=O)[C@H](CC(C)C)NC(=O)[C@H](C)NC(=O)[C@H](CCCCN)NC(=O)[C@H](CCCCN)NC(=O)[C@H](Cc1c[nH]c2ccccc12)NC(=O)[C@@H](N)CCCCN)C(=O)N[C@@H](CC(N)=O)C(=O)N[C@@H](CSSC[C@H](NC(=O)[C@H](CC(N)=O)NC(=O)[C@H](CC(C)C)NC(=O)CNC(=O)[C@H](Cc1cnc[nH]1)NC(=O)[C@H](Cc1cnc[nH]1)NC(=O)[C@H](CC(C)C)NC(=O)[C@H](CC(C)C)NC(=O)[C@H](C)NC(=O)[C@H](CCCCN)NC(=O)[C@@H](N)CCCCN)C(=O)N[C@@H](C)C(=O)N[C@@H](CCCCN)C(=O)NCC(=O)N[C@H](C(=O)N[C@@H](CC(C)C)C(=O)N[C@@H](C)C(N)=O)C(C)C)C(=O)N[C@@H](C)C(=O)N[C@@H](CCCCN)C(=O)NCC(=O)N[C@H](C(=O)N[C@@H](CC(C)C)C(=O)N[C@@H](C)C(N)=O)C(C)C (I: H-KWKKALLHHGLNCAKGVLA-NH2 / II: H-KKALLHHGLNCAKGVLA-NH2; disulfide I:13-II:11)
Staphylococcus aureus [1]
  Activity: Active

## CC(C)C[C@H](NC(=O)CNC(=O)[C@H](Cc1cnc[nH]1)NC(=O)[C@H](Cc1cnc[nH]1)NC(=O)[C@H](CC(C)C)NC(=O)[C@H](CC(C)C)NC(=O)[C@H](C)NC(=O)[C@H](CCCCN)NC(=O)[C@H](CCCCN)NC(=O)[C@H](Cc1c[nH]c2ccccc12)NC(=O)[C@@H](N)CCCCN)C(=O)N[C@@H](CC(N)=O)C(=O)N[C@@H](CSSC[C@H](NC(=O)[C@H](CC(N)=O)NC(=O)[C@H](CC(C)C)NC(=O)CNC(=O)[C@H](Cc1cnc[nH]1)NC(=O)[C@H](Cc1cnc[nH]1)NC(=O)[C@H](CC(C)C)NC(=O)[C@H](CC(C)C)NC(=O)[C@H](C)NC(=O)[C@H](CCCCN)NC(=O)[C@H](CCCCN)NC(=O)[C@H](Cc1c[nH]c2ccccc12)NC(=O)[C@@H](N)CCCCN)C(=O)N[C@@H](C)C(=O)N[C@@H](CCCCN)C(=O)NCC(=O)N[C@H](C(=O)N[C@@H](CC(C)C)C(=O)N[C@@H](C)C(=O)O)C(C)C)C(=O)N[C@@H](C)C(=O)N[C@@H](CCCCN)C(=O)NCC(=O)N[C@H](C(=O)N[C@@H](CC(C)C)C(=O)N[C@@H](C)C(N)=O)C(C)C (I: H-KWKKALLHHGLNCAKGVLA-NH2 / II: H-KWKKALLHHGLNCAKGVLA-OH; disulfide I:13-II:13)
Escherichia coli
  MIC: 2 mg/L (≈ 0.479 µM)
Staphylococcus aureus [2]
  Activity: Active
Salmonella enterica
  MIC: 2 mg/L (≈ 0.479 µM)
Staphylococcus aureus [3]
  Activity: inactive
Enterococcus faecium
  MIC: 2 mg/L (≈ 0.479 µM)
Citrobacter freundii
  MIC: 4 mg/L (≈ 0.959 µM)
Listeria monocytogenes
  MIC: 2 mg/L (≈ 0.479 µM)
Staphylococcus aureus [4]
  Activity: inactive
Staphylococcus aureus [5]
  Activity: Active
Klebsiella oxytoca
  MIC: 2 mg/L (≈ 0.479 µM)
Staphylococcus aureus [6]
  Activity: Active
Bacillus subtilis
  MIC: 2 mg/L (≈ 0.479 µM)
Micrococcus luteus
  MIC: 4 mg/L (≈ 0.959 µM)
Staphylococcus aureus [7]
  Activity: inactive
Staphylococcus aureus [8]
  MIC: 4 mg/L (≈ 0.959 µM)
Staphylococcus aureus [9]
  Activity: inactive
Pseudomonas aeruginosa
  MIC: 4 mg/L (≈ 0.959 µM)
Staphylococcus aureus [10]
  Activity: inactive

## CC(C)C[C@H](NC(=O)CNC(=O)[C@H](Cc1cnc[nH]1)NC(=O)[C@H](Cc1cnc[nH]1)NC(=O)[C@H](CC(C)C)NC(=O)[C@H](CC(C)C)NC(=O)[C@H](C)NC(=O)[C@H](CC(N)=O)NC(=O)[C@H](CC(C)C)NC(=O)[C@H](Cc1c[nH]c2ccccc12)NC(=O)[C@@H](N)CCCCN)C(=O)N[C@@H](CC(N)=O)C(=O)N[C@@H](CSSC[C@H](NC(=O)[C@H](CC(N)=O)NC(=O)[C@H](CC(C)C)NC(=O)CNC(=O)[C@H](Cc1cnc[nH]1)NC(=O)[C@@H](N)Cc1cnc[nH]1)C(=O)N[C@@H](C)C(=O)N[C@@H](CCCCN)C(=O)NCC(=O)N[C@H](C(=O)N[C@@H](CC(C)C)C(=O)N[C@@H](C)C(N)=O)C(C)C)C(=O)N[C@@H](C)C(=O)N[C@@H](CCCCN)C(=O)NCC(=O)N[C@H](C(=O)N[C@@H](CC(C)C)C(=O)N[C@@H](C)C(N)=O)C(C)C (I: H-KWLNALLHHGLNCAKGVLA-NH2 / II: H-HHGLNCAKGVLA-NH2; disulfide I:13-II:6)
Staphylococcus aureus [11]
  Activity: Active

## CC(C)C[C@H](NC(=O)CNC(=O)[C@H](Cc1cnc[nH]1)NC(=O)[C@H](Cc1cnc[nH]1)NC(=O)[C@H](CC(C)C)NC(=O)[C@H](CC(C)C)NC(=O)[C@H](C)NC(=O)[C@H](CCCCN)NC(=O)[C@H](CCCCN)NC(=O)[C@H](Cc1c[nH]c2ccccc12)NC(=O)[C@@H](N)CCCCN)C(=O)N[C@@H](CC(N)=O)C(=O)N[C@@H](CSSC[C@H](NC(=O)[C@H](CC(N)=O)NC(=O)[C@H](CC(C)C)NC(=O)CNC(=O)[C@H](Cc1cnc[nH]1)NC(=O)[C@H](Cc1cnc[nH]1)NC(=O)[C@@H](N)CC(C)C)C(=O)N[C@@H](C)C(=O)N[C@@H](CCCCN)C(=O)NCC(=O)N[C@H](C(=O)N[C@@H](CC(C)C)C(=O)N[C@@H](C)C(N)=O)C(C)C)C(=O)N[C@@H](C)C(=O)N[C@@H](CCCCN)C(=O)NCC(=O)N[C@H](C(=O)N[C@@H](CC(C)C)C(=O)N[C@@H](C)C(N)=O)C(C)C (I: H-KWKKALLHHGLNCAKGVLA-NH2 / II: H-LHHGLNCAKGVLA-NH2; disulfide I:13-II:7)
Staphylococcus aureus [1]
  Activity: Active
